Source: PubChem (Johns Hopkins Ion Channel Center)
This is a sample that favours compounds with a hit; in the whole collection about 2.3% have one here.
TRPC4 act: activators of mouse TRPC4 channel | Q9QUQ5 | HEK293 TRPC4beta/mu-opioid, Fluo4 calcium fluorescence; active compounds read high | B-score at 10 µM | 0.49% of 310,000 active | AID 2237;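 active means B-score above 5 SD of library B-scores, and initial fluorescence ratio not above library mean plus 5 SD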;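 further: positive B-score marks a calcium rise read as TRPC4 activation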
Target sequence (Q9QUQ5 whole entry, looked up): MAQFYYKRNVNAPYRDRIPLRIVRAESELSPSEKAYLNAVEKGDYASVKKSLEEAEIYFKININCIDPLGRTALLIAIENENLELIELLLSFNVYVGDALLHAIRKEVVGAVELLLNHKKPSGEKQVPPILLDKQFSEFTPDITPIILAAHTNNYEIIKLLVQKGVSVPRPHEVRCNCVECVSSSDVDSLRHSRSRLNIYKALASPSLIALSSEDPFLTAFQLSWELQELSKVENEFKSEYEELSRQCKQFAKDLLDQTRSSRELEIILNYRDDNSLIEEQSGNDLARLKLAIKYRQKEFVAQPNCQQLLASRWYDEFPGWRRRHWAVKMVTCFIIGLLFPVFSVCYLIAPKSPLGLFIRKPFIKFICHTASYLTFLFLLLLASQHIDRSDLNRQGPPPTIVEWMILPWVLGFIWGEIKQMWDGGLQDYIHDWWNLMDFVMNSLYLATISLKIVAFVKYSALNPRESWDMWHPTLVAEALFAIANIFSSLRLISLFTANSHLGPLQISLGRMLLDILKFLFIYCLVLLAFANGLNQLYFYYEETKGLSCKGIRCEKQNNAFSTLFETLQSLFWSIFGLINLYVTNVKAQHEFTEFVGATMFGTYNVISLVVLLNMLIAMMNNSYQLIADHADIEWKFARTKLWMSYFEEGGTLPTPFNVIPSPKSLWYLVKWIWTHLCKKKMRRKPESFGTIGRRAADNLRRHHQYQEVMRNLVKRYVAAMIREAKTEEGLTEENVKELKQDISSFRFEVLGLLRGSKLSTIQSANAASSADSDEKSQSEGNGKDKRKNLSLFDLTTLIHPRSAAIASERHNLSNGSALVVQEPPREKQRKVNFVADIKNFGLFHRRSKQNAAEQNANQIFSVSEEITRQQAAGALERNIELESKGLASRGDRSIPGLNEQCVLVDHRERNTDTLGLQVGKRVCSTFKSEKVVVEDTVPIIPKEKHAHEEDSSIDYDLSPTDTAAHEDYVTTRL
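Material: TRPC4beta and mu-opioid receptor HEK293 stable cells | Incubation: 45 min room-temperature Fluo4 loading, 110 s read | Detection: Kinetic Fluo4 calcium fluorescence | Measure: Integrated baseline-normalised fluorescence ratio, converted to per-well B score | Benchmarks: Low control buffer alone, high control maximal DAMGO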
TRPC6 inh: blocks the mouse TRPC6 cation channel; HEK293-TRPC6, membrane potential dye, ACh-evoked depolarization; active compounds read low; B-score at 10 µM; 1.1% of 310,000 active; AID 2553;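 active means B-score under library mean minus 3 SD, initial fluorescence not abnormally high, positive integrated signal ratio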;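 further: B-score derived from integrated fluorescence ratio over the kinetic read; more negative B-score means stronger inhibition of depolarization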
TRPC4 potent: allosterically enhances the mouse TRPC4 cation channel | Q9QUQ5 | HEK293 TRPC4beta/mu-opioid, DAMGO EC20, Fluo-4 Ca2+ flux; active compounds read high | B-score at 10 µM | 0.42% of 310,000 active | AID 2227;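 active means B-score of calcium response area above 5 SD of library B-scores, with initial fluorescence ratio within 5 SD of library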;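 further: B-score of integrated fluorescence ratio over time as area under calcium response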
TRPC4 inh: blocks the mouse TRPC4 cation channel. B-score at 10 µM. AID 2247. HEK293 TRPC4beta/mu-opioid, DAMGO-evoked Fluo4 calcium flux; active compounds read low. 0.39% of 300,000 active. Q9QUQ5;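 active means B-score over 3 SD under the library average, no early fluorescence shift, positive overall ratio signal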
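material = TRPC4beta/mu-opioid receptor HEK293 cell line | probe or stimulus = sequential submaximal and maximal DAMGO stimulation | compound dosing = one concentration per compound | measured by = Fluo4 Ca2+ flux fluorescence | evaluation = integrated fluorescence ratio relative to baseline, converted to per-well B score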
TRPC6 activator: mouse TRPC6 channel activation. 0.13% of 310,000 active. B-score at 10 µM. Q61143. HEK293-TRPC6 membrane potential dye fluorescence; active compounds read high;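 active means B-score of the integrated fluorescence ratio above library mean plus 3 SD, and starting fluorescence ratio within library mean plus 5 SD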;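 further: higher score means more depolarization so channel activation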
TRPC4 sel inh 2: mouse TRPC4 off-target activity of TRPC6 inhibitors, second screen. shares compounds with TRPC6 inh. HEK293 TRPC4/MOR, membrane potential dye fluorescence; channel activated by saturating DAMGO dose. inhibition, % at 10 µM. 42% of 920 active;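 active means compounds whose fluorescence signal differed from control wells by over 3 SD, either direction, in both duplicate plates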
TRPC4 spec: selectivity of TRPC6 inhibitors: effect on mouse TRPC4. shares compounds with TRPC6 inh. HEK293 TRPC4/mu-opioid, membrane potential fluorescence. activity change, negative = inhibition, % at 10 µM. 61% of 920 active. AID 2777;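 active means rise or fall in signal beyond 3 SD of buffer-only wells in both replicate plates, either sign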;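 further: integrated kinetic ratio of fluorescence range over baseline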
HEK293 MPD ctr 2-1: second counter-screen for TRPC6 inhibitors: parental HEK293 cells; signal change vs control, % at 10 µM; parental HEK293 membrane potential dye fluorescence; maximal acetylcholine challenge after compound addition; 31% of 920 active; AID 2779; shares compounds with TRPC6 inh;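 active means membrane potential signal moving either way by over 3 SD of the maximum-effect control, in both duplicate plates, meaning non-specific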
HEK293 MPD ctr-1: checks TRPC6 inhibitor effects in parental HEK293 cells | membrane potential signal change, % at 10 µM | 60% of 920 active | parental HEK293 membrane potential dye fluorescence | AID 2780 | shares compounds with TRPC6 inh;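 active means membrane potential signal shifting up or down by more than 3 SD of buffer-only wells, on both duplicate plates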
HEK293 MPD ctr-2: counter-screen for TRPC6 modulators: effect in parental HEK293 cells; 51% of 2,400 active; shares compounds with TRPC6 inh; AID 488924; membrane potential dye fluorescence; membrane potential signal change, % at 10 µM;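 active means membrane potential signal moves up or down beyond 5 SD from buffer-only wells, on both duplicate plates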
HEK293 MPD ctr 2-2: second check of TRPC6 modulator effects in parental HEK293 cells | shares compounds with TRPC6 inh | membrane potential dye fluorescence; after compound, maximal acetylcholine stimulation | inhibition, % at 10 µM | 14% of 2,400 active | AID 488926;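 active means membrane potential signal drops by more than 5 SD from the mean control signal, in both duplicate plates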;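 further: plate controls were acetylcholine ECmax control wells for no effect and buffer only wells for full effect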
TRPC4 ctr mod: selectivity of TRPC6 modulators against mouse TRPC4; AID 488927; percent change from control (negative = decrease, positive = increase), % at 10 µM; shares compounds with TRPC6 inh; HEK293 TRPC4/mu-opioid, membrane potential fluorescence; 69% of 2,400 active;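 active means membrane potential signal moved up or down beyond 5 SD of buffer control wells, in both duplicate plates, actives on both sides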;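 further: plate controls were assay buffer wells for no effect and DAMGO maximal-effect wells for full effect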
TRPC4/MOR inh 2: mouse TRPC4 off-target activity of TRPC6 modulators, second screen. shares compounds with TRPC6 inh. HEK293 TRPC4/mu-opioid, membrane potential dye fluorescence; stimulated with maximal-effect DAMGO. inhibition, % at 10 µM. 55% of 2,400 active. AID 488928;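 active means drop in membrane potential signal beyond 5 SD of the control wells in both duplicate plates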;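 further: TRPC4 counter screen for TRPC6 hits run under conditions tuned for TRPC6 not TRPC4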
TRPC6 block conf: confirmation of mouse TRPC6 inhibitors; shares compounds with TRPC6 inh; HEK293-TRPC6, membrane potential dye, ACh-evoked depolarization; inhibition, % at 10 µM; 43% of 3,300 active;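 active means fluorescence ratio falls more than 5 SD below the full-stimulation control mean, in both duplicate runs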;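 further: integrated fluorescence ratio of peak minus minimum over baseline after agonist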
TRPC6 act confirm: confirmation of mouse TRPC6 activators; shares compounds with TRPC6 inh; HEK293-TRPC6 membrane potential dye fluorescence, FDSS; activation, % at 10 µM; 11% of 2,800 active;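 active means ratio signal rise beyond 5 SD above unstimulated control wells' mean, seen in both duplicate runs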;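 further: plate controls were buffer EC0 wells for no effect and acetylcholine ECmax response for full effect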
The depositor's hits bear a star; ! = not active in a repeat.

For COc1ccc(N(Cc2ccccc2)S(=O)(=O)c2cc(C(=O)O)ccc2Cl)cc1 the results were TRPC4 act inactive, TRPC6 inh inactive, TRPC4 potent inactive, TRPC4 inh inactive, TRPC6 activator 25*, HEK293 MPD ctr-2 190%*, HEK293 MPD ctr 2-2 inactive, TRPC4 ctr mod 42%*, TRPC4/MOR inh 2 inactive, TRPC6 block conf inactive and TRPC6 act confirm 148%*.
Screening COCCn1c(C)cc(C(=O)COC(=O)C2CC(=O)N(CCc3ccc(OC)c(OC)c3)C2)c1C (stereo not given) returned TRPC4 act inactive, TRPC6 inh inactive, TRPC4 potent inactive, TRPC4 inh inactive and TRPC6 activator inactive.
Cc1ccc(-c2cn(-c3ccccc3)c(SCC(N)=O)n2)cc1C was read as TRPC4 act inactive, TRPC6 inh inactive, TRPC4 potent 21*, TRPC4 inh inactive and TRPC6 activator inactive.
C[n+]1ccc(/C=N/Nc2nc(Cl)c(C#N)c(Cl)c2Cl)cc1 was read as TRPC4 act inactive, TRPC6 inh -7.6*, TRPC4 potent inactive, TRPC4 inh inactive, TRPC6 activator inactive, TRPC4 sel inh 2 66%*, TRPC4 spec inactive, HEK293 MPD ctr 2-1 -108%*, HEK293 MPD ctr-1 inactive, TRPC6 block conf 62%* and TRPC6 act confirm inactive.
c1ccc(COc2ccccc2CNC23CC4CC(CC(C4)C2)C3)cc1 was read as TRPC4 act inactive, TRPC6 inh -6.3*, TRPC4 potent inactive, TRPC4 inh inactive, TRPC6 activator 25*, HEK293 MPD ctr-2 922%*, HEK293 MPD ctr 2-2 inactive, TRPC4 ctr mod 196%*, TRPC4/MOR inh 2 73%*, TRPC6 block conf 65%* and TRPC6 act confirm 266%*.
Oc1ccccc1Nc1nc(NCC2CCCO2)c2ccccc2n1 (stereo not given) was read as TRPC4 act inactive, TRPC6 inh -15*, TRPC4 potent inactive, TRPC4 inh inactive, TRPC6 activator inactive, TRPC4 sel inh 2 28%*, TRPC4 spec -22%*, HEK293 MPD ctr 2-1 inactive, HEK293 MPD ctr-1 -273%*, TRPC6 block conf 75%* and TRPC6 act confirm inactive.
For CC[n+]1ccc2cc(OC)c(OC)cc2c1Cc1ccc(OC)c(OC)c1 the results were TRPC4 act inactive, TRPC6 inh -6.4*, TRPC4 potent inactive, TRPC4 inh inactive, TRPC6 activator inactive, HEK293 MPD ctr-2 -232%*, HEK293 MPD ctr 2-2 inactive, TRPC4 ctr mod -40%*, TRPC4/MOR inh 2 inactive, TRPC6 block conf inactive and TRPC6 act confirm inactive.
`NCCSc1c(-c2ccc(F)cc2)[nH]c2ccccc12` gave TRPC4 act inactive, TRPC6 inh -6*, TRPC4 potent inactive, TRPC4 inh inactive, TRPC6 activator inactive, HEK293 MPD ctr-2 inactive, HEK293 MPD ctr 2-2 inactive, TRPC4 ctr mod inactive, TRPC4/MOR inh 2 83%*, TRPC6 block conf 77%* and TRPC6 act confirm inactive.
`O=C(NCC(c1ccco1)N1CCCC1)c1ccccc1Sc1ccc(C(F)(F)F)cc1[N+](=O)[O-]` (stereo not given) gave TRPC4 act inactive, TRPC6 inh -6.6*, TRPC4 potent inactive, TRPC4 inh inactive, TRPC6 activator inactive, TRPC4 sel inh 2 inactive, TRPC4 spec 3.1%*, HEK293 MPD ctr 2-1 245%*, HEK293 MPD ctr-1 inactive, TRPC6 block conf inactive and TRPC6 act confirm inactive.
For CCN1CCN(c2cc(C)c3cc(NC(=O)c4cncc(Br)c4)ccc3n2)CC1 the results were TRPC4 act inactive, TRPC6 inh -11*, TRPC4 potent inactive, TRPC4 inh inactive, TRPC6 activator inactive, TRPC4 sel inh 2 inactive, TRPC4 spec -17%*, HEK293 MPD ctr 2-1 inactive, HEK293 MPD ctr-1 -164%*, TRPC6 block conf inactive and TRPC6 act confirm inactive.
For CCOC(=O)CCCCCN1C(=O)c2cccc3cccc(c23)C1=O the results were TRPC4 act inactive, TRPC6 inh inactive, TRPC4 potent inactive, TRPC4 inh inactive and TRPC6 activator inactive.
Screening Cc1ccc(C)c(NS(=O)(=O)c2cc(C(=O)NCc3ccncc3)ccc2C)c1 returned TRPC4 act inactive, TRPC6 inh inactive, TRPC4 potent inactive, TRPC4 inh inactive and TRPC6 activator inactive.
For CCCCc1nnc(NC(=O)c2ccc3c(=O)n4c(nc3c2)CCC4)s1 the results were TRPC4 act inactive, TRPC6 inh -7.4*, TRPC4 potent inactive, TRPC4 inh inactive, TRPC6 activator inactive, TRPC4 sel inh 2 inactive, TRPC4 spec -15%*, HEK293 MPD ctr 2-1 inactive, HEK293 MPD ctr-1 -130%*, TRPC6 block conf inactive and TRPC6 act confirm inactive.
Screening O=C(c1ccc(Cn2c(=S)[nH]c3ccc(Br)cc3c2=O)cc1)N1CCN(C2CCCCC2)CC1 returned TRPC4 act inactive, TRPC6 inh inactive, TRPC4 potent inactive, TRPC4 inh inactive and TRPC6 activator inactive.
For Cc1ccc(C(C2=C(O)CC(C)(C)CC2=O)C2C(=O)CC(C)(C)CC2=O)s1 (stereo not given) the results were TRPC4 act inactive, TRPC6 inh inactive, TRPC4 potent inactive, TRPC4 inh inactive and TRPC6 activator inactive.
